# Sampled rows, rich in hits. Any-hit rate of the full collection: about 3.5%.
# HIV Env fusion: HIV envelope-mediated fusion inhibition. HeLa-JRFL Env/CEM21 cell fusion, luciferase. inhibition, % at 12.3 µM. 360,000 compounds, 1.1% hits;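 active = mean replicate inhibition score of at least 50 and every replicate individually at or above 50; inconclusive = only one of the two criteria met; inactive = mean below 50 and not all replicates reaching 50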;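 note: 0% = plate neutral controls and 100% = maraviroc near 300 nM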
# PGC1a acetyl inh: PGC1a acetylation modulation, inhibitor mode; AID 651687; 350,000 compounds, 0.17% hits; inhibition, % at 15.6 µM; U2OS PGC1a acetylation, AlphaScreen anti-acetyl-lysine; with virally co-expressed GCN5 acetyltransferase;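 active = every replicate shows inhibition of at least 40%; inconclusive = mean inhibition at least 40% but some replicate below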;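 note: 0% = neutral control wells and 100% = positive control wells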
# FGF22 binding: shifts melting point of recombinant human FGF22; recombinant FGF22 thermal shift, SYPRO orange fluorescence; percent of sucrose octasulfate shift, DMSO zero; activity (Tm shift, normalised), % at 9.99 µM; 340,000 compounds, 1.5% hits;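 active = mean Tm shift, scaled 0 neutral to 100 positive control, at about 1.3% or above, every replicate too, limit read from the data; inconclusive = no clear call, values can overlap the other calls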
# rRNA inh HTS: inhibitors of bacterial rRNA selective over humanized ribosomes | E. coli WT GFP vs humanized-ribosome RFP mutants, fluorescence, 24 h; stronger effect = lower value; DMSO median 0, no signal -100 | GFP signal change (wild-type ribosome), % (test concentration not listed) | 350,000 compounds, 1.6% hits | AID 720706;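 active = significant combined selectivity score with lowered wild-type GFP, culture density cut under 30%, mutant RFP and density less affected; inactive = any of these conditions unmet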
# ERAP1 inh: inhibitors of human ERAP1 aminopeptidase | inhibition, % at 10.7 µM | Q9NZ08 | recombinant ERAP1, Leu-AMC fluorescence, 60 min | 340,000 compounds, 0.15% hits | AID 652197;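 active = mean replicate inhibition of at least 30%, or all replicates individually reaching that 30% level; inactive = mean below 30% and not every replicate reaching it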;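 note: 0% = neutral control wells and 100% = L-leucinethiol positive control wells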
# Target sequence (Q9NZ08 whole entry, looked up): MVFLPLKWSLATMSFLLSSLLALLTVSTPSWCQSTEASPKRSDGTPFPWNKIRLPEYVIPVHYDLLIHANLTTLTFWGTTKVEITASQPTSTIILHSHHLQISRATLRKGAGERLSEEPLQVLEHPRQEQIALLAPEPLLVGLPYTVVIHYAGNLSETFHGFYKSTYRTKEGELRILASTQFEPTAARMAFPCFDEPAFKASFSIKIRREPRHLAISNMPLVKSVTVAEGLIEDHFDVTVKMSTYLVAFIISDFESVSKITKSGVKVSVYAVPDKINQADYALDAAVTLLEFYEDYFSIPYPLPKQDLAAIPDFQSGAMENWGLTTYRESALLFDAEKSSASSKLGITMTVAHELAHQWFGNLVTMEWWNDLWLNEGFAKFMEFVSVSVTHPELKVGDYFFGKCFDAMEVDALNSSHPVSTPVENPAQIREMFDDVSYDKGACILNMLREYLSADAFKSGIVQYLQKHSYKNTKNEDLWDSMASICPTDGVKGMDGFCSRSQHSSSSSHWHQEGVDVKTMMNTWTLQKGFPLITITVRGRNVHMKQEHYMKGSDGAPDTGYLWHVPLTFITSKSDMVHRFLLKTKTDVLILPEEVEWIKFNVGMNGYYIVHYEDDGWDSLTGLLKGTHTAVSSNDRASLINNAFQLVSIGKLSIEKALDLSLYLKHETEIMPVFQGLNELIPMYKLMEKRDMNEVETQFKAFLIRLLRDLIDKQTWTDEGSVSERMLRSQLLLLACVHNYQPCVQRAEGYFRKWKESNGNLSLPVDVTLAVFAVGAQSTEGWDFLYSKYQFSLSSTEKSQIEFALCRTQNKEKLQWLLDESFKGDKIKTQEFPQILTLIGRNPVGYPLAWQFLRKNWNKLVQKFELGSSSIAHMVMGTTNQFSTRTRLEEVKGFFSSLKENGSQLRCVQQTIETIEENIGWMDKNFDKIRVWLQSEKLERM
# Cneo AK release: causes C. neoformans cell lysis; adenylate kinase release luminescence, 4 h; normalised: neutral wells 0, clomiphene wells 100; lysis activity, % at 15 µM; 360,000 compounds, 0.2% hits; AID 651654;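 active = mean lysis activity across replicates of at least 80%, whatever share of replicates individually reach that level; inactive = mean lysis activity below 80%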
#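 Assay system: log-phase C. neoformans yeast / Quantity: yeast cell density of 5 × 10^6 cells/mL / Medium: fresh YPD growth medium / Compound: single dose / Timing: static 4 h at 37 °C with compound, 1 h detection / Measured by: adenylate kinase release luminescence / Read-out: lysis from increased AK signal / Benchmarks: Clomiphene as positive lysis control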
# An asterisk follows results filed as active; ? = inconclusive; / = no result given; [ ] = remark or other dose.
SMILES,HIV Env fusion,PGC1a acetyl inh,FGF22 binding,rRNA inh HTS,ERAP1 inh,Cneo AK release
CCCCn1c(=N)n(CC(=O)c2ccc(OC)cc2)c2ccccc21,-4,/,0,-43*,-4,/
COc1ccc([Si](C)(C)[C@@H]2[C@@H](CCO)O[C@]3(C(=O)N(Cc4ccc(NC(=O)[C@H](C)O)cc4)c4ccccc43)[C@H]2C)cc1,35[16.7 µM],/,0,/,-6,1
COC(=O)c1cccc(CC2(C)C(=O)Nc3cc(-c4ccccc4Cl)ccc32)c1 (stereo not given),90*,/,0,7,7,-2
C[C@H](CO)N1C[C@H](C)[C@@H](CN(C)C(=O)Nc2ccc(C(F)(F)F)cc2)Oc2cc(-c3ccncc3)ccc2S1(=O)=O,13[16.7 µM],10,0,-2,0,2
Cc1ccccc1CCNC(=O)c1ccc(Cl)c(S(=O)(=O)N2CC(C)OC(C)C2)c1 (stereo not given),59*,-15,0,0,-1,2
CC1Sc2ccc(C(=O)Nc3ccccc3OC(F)F)cc2NC1=O (stereo not given),-21,/,/,-20*,-4,/
N#C[C@H]1[C@@H](c2ccccc2/C=C/c2ccccc2)[C@@H](CO)N1S(=O)(=O)c1ccccc1,/,-7,0,-4,0,/
COc1ccc(S(=O)(=O)N(C)C[C@@H]2Oc3ccc(NC(=O)C4CCCCC4)cc3CC(=O)N([C@H](C)CO)C[C@@H]2C)cc1,74*[16.7 µM],9,0,2,-2,-1
Cc1ccc(CNC(=O)Cn2cccc2C(=O)c2ccccc2)cc1,-9,6,/,/,/,3
Cc1cc(OCC(=O)Nc2ccncc2)cc(C)c1Br,46*,-19,/,/,/,1
COc1cc(SC)ccc1C(=O)N1CCN(c2ccccc2F)CC1,-10,/,0,-24*,1,/
COc1ccc(OC)c(C=NNC(=O)NN=Cc2cc(OC)ccc2OC)c1,14,/,0,-14,3,-2
CC(/C=N/n1c(-c2cccnc2)n[nH]c1=S)=C\c1ccccc1,25,7,/,/,/,7
CCCCNC(=O)c1ccc2nc(-c3ccco3)c(-c3ccco3)nc2c1,1,5,0,-5,/,-2
Cc1ccc(OCCCC(=O)NCc2ccco2)cc1,-2,-7,/,/,/,2
Cc1cc(C)cc(OCC(=O)Nc2ccc3c(c2)OCCO3)c1,-10,/,43*,-11,-2,/
Cn1ncc2c(Nc3ccc(Br)cc3)nc(Nc3ccc(Br)cc3)nc21,13,/,0,14,0,-1
N#Cc1c(-c2ccccc2)nc(SCC(=O)Nc2ccccc2F)[nH]c1=O,-6,3,1.9*,-11,2,1
CCOC(=O)C1=C2c3ccc4ccccc4c3CC(C)(C)N2C(=O)C1=O,10,/,0,-29*,-8,-2
Cc1ccc(S(=O)(=O)NCCC(=O)NCCN2CCCCCC2)cc1,-39,-12,/,/,/,0
COc1ccc2c(=O)c(C(=O)NCCc3ccccc3)c[nH]c2c1,-1,/,0,-27*,-1,-1
COc1ccc(C(=O)Oc2cccnc2)cc1OC,-45,8,/,/,/,2
CCC(=NCc1ccco1)c1c(C(F)(F)F)[nH]n(-c2nc3ccccc3s2)c1=O,-5,8,/,/,/,-9
COCC#Cc1cnc2c(c1)C(=O)N([C@@H](C)CO)C[C@@H](C)[C@H](CN(C)C(=O)C1CC1)O2,-16[16.7 µM],-6,0,9,-1,18
O=[N+]([O-])c1cccc(COc2cccc(CN3CCCCC3)c2)c1,21,15,43*,12,1,8
SMILES,HIV Env fusion,PGC1a acetyl inh,FGF22 binding,rRNA inh HTS,ERAP1 inh,Cneo AK release
Nc1[nH]n2c(=O)cc(-c3ccccc3)nc2c1N=Nc1ccc(S(N)(=O)=O)cc1,2,5,0,-24*,2,/
COc1ccc(NC(=O)CN2CCCC(C)C2)c([N+](=O)[O-])c1 (stereo not given),35,1,/,/,/,0
COc1ccc(CCNC(=O)c2ccc(COc3ccccc3OC)o2)cc1,4,/,0,-8,-3,1
CCOC(=O)CC1(C)Sc2ccccc2N1S(=O)(=O)c1ccc(C)cc1 (stereo not given),22,/,43*,-5,2,/
CSc1nnc(-c2cc(Br)ccc2N=Cc2c(C)[nH]n(-c3ccccc3)c2=O)c(=O)[nH]1,15,-4,0,-25*,1,/
O=c1c2c(nc3nc(CCc4ccccc4)[nH]n13)CCC2,/,9,/,/,/,1
CC(C)(C)C(=O)c1c(N)[nH]c(C(=O)c2ccccc2)c1-c1ccc(Cl)cc1,23,/,0,-33,-8,/
Cc1cc([N+](=O)[O-])ccc1NC(=O)C[n+]1ccc(N(C)C)cc1,4,-13,43*,7,-1,/
CC1CCN(C(=O)COC(=O)c2cc3ccccc3oc2=O)CC1,-65,-15,44*,16,0,8
CC(C)COCc1ccc(O)c2ncccc12,6,4,41,-35*,-1,/
COC(=O)C1=CN(Cc2ccc(F)cc2)C=C(C(=O)OC)C1c1ccc(O)c(OC)c1,-150,/,0,-15,1,2
Cc1onc(-c2ccccc2)c1C(=O)N/N=C/c1ccc(Br)cc1,56*,/,0,-4,-2,-1
O=[N+]([O-])c1cc(-c2n(-c3ccccn3)c3ccccc3[n+]2-c2ccccn2)ccc1Cl,64*,/,0,24,2,6
COc1ccc(OC)c(NS(=O)(=O)c2cccc3cccnc23)c1,17,-8,0,5,1,0
CCOC(=O)c1ccccc1NC(=O)CSc1nc2ccncc2[nH]1,-1,-1,0,-6,3,-6
CCOc1ccccc1NC(=O)CSc1nccn1-c1ccccc1,/,2,/,/,/,2
CN(CCCn1cnc2c(OCc3ccccc3)ncnc21)CCc1ccccn1,-65,5,0,7,-4,10
COc1ccc2ccccc2c1C1CC(=O)N2CN(C3CCCCC3)CSC2=C1C#N (stereo not given),3,/,0,7,-17,1
NS(=O)(=O)c1ccc(NC(=O)COC(=O)COc2ccccc2)cc1,17,/,0,14,-3,/

# Screening results from PubChem.
